Reference: publication PMC3180826 (ACS chemical neuroscience, 2010)
Numbering of substitutions follows the chain as printed.

Columns and labels:
hM5 = target: T1, hM5 (Homo sapiens, UniProt P08912); test: Calcium mobilization assay, agonist mode, M5; assay type: cell-based; details: up to 30 μM
T1 sequence (P08912 1-532): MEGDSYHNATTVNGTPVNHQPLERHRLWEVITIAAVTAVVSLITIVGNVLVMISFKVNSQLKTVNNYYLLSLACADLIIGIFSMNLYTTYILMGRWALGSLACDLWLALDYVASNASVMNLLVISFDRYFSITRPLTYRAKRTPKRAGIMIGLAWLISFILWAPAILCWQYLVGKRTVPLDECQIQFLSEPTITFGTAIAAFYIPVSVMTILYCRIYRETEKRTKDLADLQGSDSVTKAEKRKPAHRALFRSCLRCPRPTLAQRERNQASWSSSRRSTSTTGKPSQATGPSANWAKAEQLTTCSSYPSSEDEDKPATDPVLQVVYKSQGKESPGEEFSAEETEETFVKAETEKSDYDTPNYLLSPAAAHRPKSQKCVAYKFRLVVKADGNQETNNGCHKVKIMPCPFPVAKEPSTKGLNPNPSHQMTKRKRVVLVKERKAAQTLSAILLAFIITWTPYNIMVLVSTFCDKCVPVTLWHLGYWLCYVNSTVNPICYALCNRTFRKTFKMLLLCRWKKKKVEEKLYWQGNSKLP
Outline: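 CHO-K1 cells stably expressing hM2/Gqi5 or rM4/Gqi5 (6 × 10^4 cells/well), or hM3 or hM5 (5 × 10^4 cells/well), were cultured overnight at 37 °C in 5% CO2. Cells were loaded with 2 μM Fluo-4 AM for 1 h at 37 °C in HBSS with 20 mM HEPES and 2.5 mM probenecid, pH 7.4. Eight-point test compound concentration series were added at 19 s of a 130 s read. Calcium flux was read as fluorescence fold over basal.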

rM1 E397V = target: T2, rM1 E397V (Rattus norvegicus, UniProt P08482, E397V); test: Calcium mobilization, rM1 E397V mutant CHO-K1 cells; assay type: cell-based; details: compared with wt rM1
T2 sequence (P08482 1-460 E397V): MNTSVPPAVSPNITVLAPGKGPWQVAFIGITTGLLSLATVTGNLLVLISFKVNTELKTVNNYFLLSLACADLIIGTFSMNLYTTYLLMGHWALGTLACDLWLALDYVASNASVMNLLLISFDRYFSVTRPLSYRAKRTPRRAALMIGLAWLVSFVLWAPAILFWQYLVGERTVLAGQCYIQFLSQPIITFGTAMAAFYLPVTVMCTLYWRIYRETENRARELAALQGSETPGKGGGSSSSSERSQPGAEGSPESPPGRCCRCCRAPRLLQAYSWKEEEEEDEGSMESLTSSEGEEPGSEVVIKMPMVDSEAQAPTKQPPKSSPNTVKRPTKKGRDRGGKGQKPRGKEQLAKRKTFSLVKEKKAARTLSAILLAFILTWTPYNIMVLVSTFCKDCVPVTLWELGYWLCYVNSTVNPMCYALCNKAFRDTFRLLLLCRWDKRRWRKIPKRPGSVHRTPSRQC
Outline: (§1)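 CHO-K1 cells were transiently transfected overnight at 37 °C with 10 μg of mutant rat M1 cDNA in pcDNA3.1+ using Fugene 6, then plated for the calcium assay. They were loaded with 2 μM Fluo-4 AM for 1 h at 37 °C in HEPES/probenecid-buffered HBSS, pH 7.4. Test compound dose–response series were added at 19 s. Calcium mobilization was measured as fluorescence increase over basal.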

rM1 K392D = target: T3, rM1 K392D (Rattus norvegicus, UniProt P08482, K392D); test: Calcium mobilization, rM1 K392D mutant CHO-K1 cells; assay type: cell-based; details: compared with wt rM1
T3 sequence (P08482 1-460 K392D): T2 sequence (P08482 1-460 E397V) with K392D, V397E
Outline: as §1

M5 = target: T4, M5 (Homo sapiens, UniProt P08912); test: [3H]-NMS competition binding, M5 CHO membranes; details: concentrations well above those required to fully activate M1
T4 sequence (P08912 1-532): T1 sequence (P08912 1-532)

M2 = target: T5, M2 (Homo sapiens, UniProt P08172); test: [3H]-NMS competition binding, M2 CHO membranes; details: concentrations well above those required to fully activate M1
T5 sequence (P08172 1-466): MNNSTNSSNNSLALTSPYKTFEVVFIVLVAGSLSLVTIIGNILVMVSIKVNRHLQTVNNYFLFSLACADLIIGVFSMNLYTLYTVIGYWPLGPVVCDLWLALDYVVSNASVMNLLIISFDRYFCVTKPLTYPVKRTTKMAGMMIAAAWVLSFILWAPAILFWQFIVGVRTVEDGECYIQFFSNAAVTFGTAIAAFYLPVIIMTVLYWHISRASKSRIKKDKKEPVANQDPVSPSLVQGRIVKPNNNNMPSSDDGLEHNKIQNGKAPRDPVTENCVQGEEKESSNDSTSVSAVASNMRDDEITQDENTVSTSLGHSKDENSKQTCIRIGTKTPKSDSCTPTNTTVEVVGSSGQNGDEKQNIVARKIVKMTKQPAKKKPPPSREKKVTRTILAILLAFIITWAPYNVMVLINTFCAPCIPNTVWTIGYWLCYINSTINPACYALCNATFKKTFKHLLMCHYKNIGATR

rM1 E401H = target: T6, rM1 E401H (Rattus norvegicus, UniProt P08482, E401H); test: Calcium mobilization, rM1 E401H mutant CHO-K1 cells; assay type: cell-based
T6 sequence (P08482 1-460 E401H): T2 sequence (P08482 1-460 E397V) with V397E, E401H
Outline: as §1

**Q.** What does the source list for `CCOC(=O)N1CCC(NCCNC(=O)c2ccccc2)CC1` [VU0184670, ethyl 4-(2-benzamidoethylamino)piperidine-1-carboxylate]?
**A.** agonist activity at M5 (hM5): no activity; functional activity at E397V mutant (rM1 E397V): mild reduction in potency and efficacy; functional activity at K392D mutant (rM1 K392D): comparable results to wt rM1; reduction of [3H]-NMS binding to M5 (M5): did not reduce; reduction of [3H]-NMS binding to M2 (M2): did not reduce; EC50 (rM1 E401H): 1210 nM; Emax (rM1 E401H; CHO-K1, read-out: E401H mutant Emax): 29.4%
